Data on 32 molecules can be found in ChEMBL document CHEMBL4033715, “Optimization and biological evaluation of 2-aminobenzothiazole derivatives as Aurora B kinase inhibitors” (Bioorg Med Chem, 2017).

SMILES strings stand for the structures. Activity calls are given as the source filed them. The calls are words filed in the database; no cut-off is given here. Bounds are passed on as bounds.

Assay [1] has as its target T1, Aurora kinase B (Homo sapiens, UniProt Q96GD4). Put plainly: Inhibition of recombinant full length human N-terminal GST-tagged Aurora B expressed in baculovirus infected Sf9 cells using myelin basic protein as substrate after 60 mins by ADP-Glo luminescence assay. Put shortly: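 ADP-Glo assay with purified active Aurora B, myelin basic protein substrate, 10 µM ATP, 60 min kinase reaction at room temperature followed by luminescence detection. IC50 determined for compounds exceeding 50% inhibition relative to staurosporine, calculated by curve fitting.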
In general terms: ADP-Glo turns the ADP formed in a reaction into a luminescent signal.

Assay [2] addresses T2, Aurora kinase A (Homo sapiens) (UniProt O14965).
T2 sequence (whole entry): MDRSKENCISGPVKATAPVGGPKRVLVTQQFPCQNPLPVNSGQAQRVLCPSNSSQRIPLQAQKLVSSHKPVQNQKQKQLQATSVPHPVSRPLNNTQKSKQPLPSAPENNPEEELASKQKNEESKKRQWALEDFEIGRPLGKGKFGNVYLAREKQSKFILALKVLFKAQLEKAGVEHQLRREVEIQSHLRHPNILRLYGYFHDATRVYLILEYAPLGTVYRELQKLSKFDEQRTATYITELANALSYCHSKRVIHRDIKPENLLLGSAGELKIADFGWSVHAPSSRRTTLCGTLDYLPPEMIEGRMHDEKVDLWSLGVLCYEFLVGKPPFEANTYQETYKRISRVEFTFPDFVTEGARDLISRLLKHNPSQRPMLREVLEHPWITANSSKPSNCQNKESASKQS
Put plainly: Inhibition of recombinant full length human N-terminal GST-tagged Aurora A expressed in baculovirus infected Sf9 cells at 1 uM using myelin basic protein as substrate after 60 mins by ADP-Glo luminescence assay relative to control. In a few lines:
(§1)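 Purified active Aurora A or Aurora B with myelin basic protein substrate and 10 µM ATP; compounds dissolved in DMSO and tested at a single concentration (10 µM screen, or 1 µM). Reaction 60 min at room temperature, then ADP-Glo reagent 30 min and detection reagent 30 min; luminescence read. Inhibition expressed relative to 10 µM staurosporine.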

The target in assay [3] is T1, Aurora kinase B. Put plainly: Inhibition of recombinant full length human N-terminal GST-tagged Aurora B expressed in baculovirus infected Sf9 cells at 1 uM using myelin basic protein as substrate after 60 mins by ADP-Glo luminescence assay relative to control. Put shortly:
as §1

Assay [4] addresses T2, Aurora kinase A (Homo sapiens). In words: Inhibition of recombinant full length human N-terminal GST-tagged Aurora A expressed in baculovirus infected Sf9 cells at 10 uM using myelin basic protein as substrate after 60 mins by ADP-Glo luminescence assay relative to control. Put shortly: as §1
For assay [5], the target named is T1, Aurora kinase B. In words: Inhibition of recombinant full length human N-terminal GST-tagged Aurora B expressed in baculovirus infected Sf9 cells at 10 uM using myelin basic protein as substrate after 60 mins by ADP-Glo luminescence assay relative to control. Put shortly: as §1
The target in assay [6] is T1, Aurora kinase B. In words: Inhibition of Aurora B in human HeLa cells assessed as reduction in histone H3 phosphorylation at Ser10 residue after 1 hr by Western blot analysis. Format: cell-based. In a few lines:
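HeLa cells synchronized in mitosis by a 16 h Monastrol block, then released into Monastrol-free medium containing inhibitor at graded concentrations; Hesperadin 5 µM and DMSO as references. Cells harvested 1 h after release, lysed in RIPA with protease/phosphatase inhibitors, 20 µg protein resolved on 8~15% SDS-PAGE. Immunoblotted for phospho-H3S10, total histone H3, α-tubulin and Aurora B.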
Background: Immunoblotting shows a protein as a band on a membrane.

Assay [7] has as its system HeLa. In words: Cell cycle arrest in human HeLa cells assessed as accumulation at G2/M phase at 50 uM after 24 hrs by propidium iodide staining based flow cytometry (reference value: 12 %). Format: functional. Put shortly:
(§2)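 HeLa cells seeded the day before and exposed to inhibitor (10 or 50 µM) or DMSO for 24 h, harvested non-enzymatically, fixed in cold 70% EtOH at 4 °C for 2 h, stained with PI/Triton X-100 solution containing RNase A (25 °C, 20 min, dark). Cell cycle distribution was measured by flow cytometry, and the G2/M percentage was compared with DMSO.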
A general note: Flow cytometry measures light scatter and fluorescence of single cells or particles in a stream.

Assay [8] has as its system HeLa. In words: Cell cycle arrest in human HeLa cells assessed as increase in accumulation at G2/M phase at 50 uM after 24 hrs by propidium iodide staining based flow cytometry relative to control. Format: functional. Put shortly: as §2

T1 sequence (Q96GD4 whole entry): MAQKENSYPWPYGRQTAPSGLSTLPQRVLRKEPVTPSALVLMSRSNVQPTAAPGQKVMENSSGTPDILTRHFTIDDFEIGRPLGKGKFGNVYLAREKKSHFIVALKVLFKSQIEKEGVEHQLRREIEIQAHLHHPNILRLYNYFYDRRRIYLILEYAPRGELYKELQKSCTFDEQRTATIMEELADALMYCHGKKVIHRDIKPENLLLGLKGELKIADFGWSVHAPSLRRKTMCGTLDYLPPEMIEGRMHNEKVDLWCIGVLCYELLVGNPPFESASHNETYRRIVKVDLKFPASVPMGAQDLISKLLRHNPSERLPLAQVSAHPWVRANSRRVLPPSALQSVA

`O=C(Nc1ccccc1)Nc1cccc(CNc2nc3ccc(OCCN4CCOCC4)cc3s2)c1`: at Aurora kinase B [1], the half-maximal inhibitory concentration (IC50) amounted to 3.1 µM. The inhibition result in assay [2] was “inactive”. Further, the inhibition at Aurora kinase B [3] was 37%.
For `O=S(=O)(Nc1ccc(CNc2nc3ccc(OCCN4CCOCC4)cc3s2)cc1)c1ccc(Cl)cc1`, the inhibition result in assay [4] is “inactive”. Besides, the inhibition at Aurora kinase B [5] stood at 28%.
As to `O=C(Nc1cccc(Cl)c1)Nc1cccc(CNc2nc3ccc(OCCN4CCOCC4)cc3s2)c1`, the half-inhibitory concentration (IC50) at Aurora kinase B [1] was 1 µM. The inhibition result in assay [2] was “inactive”. In addition, the inhibition at Aurora kinase B [3] was 33%.
Regarding `O=C(Nc1ccc(Cl)cc1)Nc1ccc(CNc2nc3ccc(OCCN4CCOCC4)cc3s2)cc1`, the IC50 on Aurora kinase B [1] was determined as 0.12 µM. In assay [2], the inhibition result was “inactive”. Besides, the inhibition was 100% at Aurora kinase B [3] and “Dose-dependent effect” on Aurora kinase B [6]. Moreover, in the assay on HeLa [7], the Activity turned out to be 17%.
For the molecule `O=C(Nc1ccc(CNc2nc3ccc(OCCN4CCOCC4)cc3s2)cc1)c1ccc(Cl)cc1`, in assay [4], the inhibition result was “inactive”. Also, at Aurora kinase B [5], the inhibition amounted to 59%. For the same molecule, on Aurora kinase B [1], the IC50 turned out to be 3 µM.
For `O=C(Nc1cccc(CNc2nc3ccc(OCCN4CCOCC4)cc3s2)c1)c1ccc(Cl)cc1`, the inhibition result in assay [4] was “inactive”. For the same molecule, the inhibition at Aurora kinase B [5] was determined as 42%. For the same molecule, at Aurora kinase B [1], the IC50 is 6.2 µM.
As for `O=C(Nc1ccccc1)Nc1ccc(CNc2nc3ccc(OCCN4CCOCC4)cc3s2)cc1`, the IC50 on Aurora kinase B [1] was determined as 0.27 µM. For the same molecule, the inhibition entry in assay [2] is “inactive”. Besides, the inhibition at Aurora kinase B [3] worked out at 91%.
As to `COc1ccc(NC(=O)Nc2ccc(CNc3nc4ccc(OCCN5CCOCC5)cc4s3)cc2)cc1`, on Aurora kinase B [1], the IC50 was found to be 0.25 µM. Also, the inhibition entry in assay [2] is “inactive”. Also, at Aurora kinase B [3], the inhibition was 79%.
Turning to `O=C(Nc1ccc(F)cc1)n1ccc(CNc2nc3ccc(OCCN4CCOCC4)cc3s2)n1`, at Aurora kinase B [5], the inhibition is 5%.
Take `O=C(Nc1ccccc1)n1ccc(CNc2nc3ccc(OCCN4CCOCC4)cc3s2)n1`: the inhibition at Aurora kinase B [5] came out at 12%.
With `O=C(Nc1cccc(CNc2nc3ccc(OCCN4CCOCC4)cc3s2)c1)c1ccc(F)cc1`, the inhibition result in assay [4] was “inactive”. At Aurora kinase B [5], the inhibition stood at 56%. Besides, on Aurora kinase B [1], the IC50 was found to be 9 µM.
`O=C(Nc1ccc(Cl)cc1)Nc1cccc(CNc2nc3ccc(OCCN4CCOCC4)cc3s2)c1`: the IC50 on Aurora kinase B [1] amounted to 1.2 µM. The inhibition result in assay [2] is “inactive”. Moreover, the inhibition at Aurora kinase B [3] is 31%.
As for `COc1ccc(NC(=S)Nc2ccc(CNc3nc4ccc(OCCN5CCOCC5)cc4s3)cc2)cc1`, at Aurora kinase B [1], the IC50 came to 0.36 µM. Besides, the inhibition entry in assay [2] was “inactive”. Further, the inhibition on Aurora kinase B [3] turned out to be 72%.
In the case of `O=S(=O)(Nc1ccc(CNc2nc3ccc(OCCN4CCOCC4)cc3s2)cc1)c1ccccc1`, the inhibition entry in assay [4] is “inactive”. For the same molecule, the inhibition at Aurora kinase B [5] was 16%.
As to `S=C(Nc1ccc(Cl)cc1)Nc1ccc(CNc2nc3ccc(OCCN4CCOCC4)cc3s2)cc1`, the IC50 at Aurora kinase B [1] worked out at 0.11 µM. The inhibition in assay [2] amounted to 3%; at Aurora kinase B [3] it was 94%.
In the same order, the values of `O=C(Nc1ccc(Cl)cc1)Nc1ccc(CNc2nc3ccc(OCCN4CCCCC4)cc3s2)cc1` are 2.3 µM, “inactive” and 5%.
Take `O=C(Nc1ccc(Br)cc1)Nc1ccc(CNc2nc3ccc(OCCN4CCOCC4)cc3s2)cc1`: the IC50 at Aurora kinase B [1] is 0.09 µM. Further, the inhibition in assay [2] was 9%; on Aurora kinase B [3] it was 83%; on Aurora kinase B [6], “Dose-dependent effect”. Also, in the assay with HeLa [8], the “fold change (FC)” value is above 2.
Take `O=C(Nc1ccc(Br)cc1)n1ccc(CNc2nc3ccc(OCCN4CCOCC4)cc3s2)n1`: the inhibition on Aurora kinase B [5] was 31%.
`O=C(Nc1ccc(CNc2nc3ccc(OCCN4CCOCC4)cc3s2)cc1)Nc1ccc(Cl)c(Cl)c1`: the IC50 at Aurora kinase B [1] came to 0.27 µM. In addition, the inhibition is 2% in assay [2] and 77% at Aurora kinase B [3].
Turning to `O=C(Nc1cccc(CNc2nc3ccc(OCCN4CCOCC4)cc3s2)c1)c1cccc(Cl)c1`, the inhibition result in assay [4] was “inactive”. The inhibition at Aurora kinase B [5] turned out to be 30%.
For `O=C(Nc1ccc(F)cc1)Nc1ccc(CNc2nc3ccc(OCCN4CCOCC4)cc3s2)cc1`, the half-inhibitory concentration (IC50) at Aurora kinase B [1] is 0.7 µM. Besides, the inhibition entry in assay [2] is “inactive”. Further, on Aurora kinase B [3], the inhibition is 44%.
As for `CN(C)CCOc1ccc2nc(NCc3ccc(NC(=O)Nc4ccc(Cl)cc4)cc3)sc2c1`, the IC50 at Aurora kinase B [1] was 0.32 µM. Also, the inhibition entry in assay [2] is “inactive”. Moreover, the inhibition on Aurora kinase B [3] was 65%.
Consider `O=C(Nc1cccc(CNc2nc3ccc(OCCN4CCOCC4)cc3s2)c1)c1ccc([N+](=O)[O-])cc1`, for which, in assay [4], the inhibition result was “inactive”. For the same molecule, the inhibition on Aurora kinase B [5] amounted to 17%.
Consider `O=C(Nc1ccc(Cl)c(Cl)c1)n1ccc(CNc2nc3ccc(OCCN4CCOCC4)cc3s2)n1`, for which the inhibition on Aurora kinase B [5] turned out to be 46%.
With `O=C(Nc1ccc(CNc2nc3ccc(OCCN4CCOCC4)cc3s2)cc1)c1cccc(Cl)c1`, the inhibition result in assay [4] is “inactive”. The inhibition at Aurora kinase B [5] was 91%. In addition, the IC50 on Aurora kinase B [1] came to 1.4 µM.
As for `COc1ccc(C(=O)Nc2ccc(CNc3nc4ccc(OCCN5CCOCC5)cc4s3)cc2)cc1`, the inhibition result in assay [4] is “inactive”. Besides, on Aurora kinase B [5], the inhibition is 85%. In addition, the IC50 on Aurora kinase B [1] came out at 0.7 µM.
With `O=C(Nc1ccc(CNc2nc3ccc(OCCN4CCOCC4)cc3s2)cc1)Nc1cccc(Cl)c1`, the IC50 at Aurora kinase B [1] was found to be 0.46 µM. The inhibition entry in assay [2] is “inactive”. The inhibition on Aurora kinase B [3] is 67%.
Take `O=C(Nc1cccc(CNc2nc3ccc(OCCN4CCOCC4)cc3s2)c1)c1ccccc1`: the inhibition entry in assay [4] was “inactive”. Further, the inhibition on Aurora kinase B [5] amounted to 24%.
As to `O=C(Nc1ccccc1CNc1nc2ccc(OCCN3CCOCC3)cc2s1)c1ccccc1`, the inhibition entry (in assay [4]; at Aurora kinase B [5]) was “inactive” each time.
Take `O=S(=O)(Nc1ccc(CNc2nc3ccc(OCCN4CCOCC4)cc3s2)cc1)c1ccc(F)cc1`: the inhibition entry in assay [4] was “inactive”. Further, on Aurora kinase B [5], the inhibition amounted to 30%.
On to `O=C(Nc1ccc(CNc2nc3ccc(OCCN4CCOCC4)cc3s2)cc1)c1ccccc1`, for which the inhibition entry in assay [4] is “inactive”. Besides, on Aurora kinase B [5], the inhibition was 25%.
As for `O=C(Nc1ccc(Cl)cc1)n1ccc(CNc2nc3ccc(OCCN4CCOCC4)cc3s2)n1`, on Aurora kinase B [5], the inhibition was 31%.

As usually defined, the IC50 is the point on the concentration scale where inhibition reaches its midpoint. As usually defined, the inhibition is the drop in the measured response relative to a control, in per cent.
